{
  "source": "ChEMBL document CHEMBL1133005",
  "about": "“Improving the oral bioavailability of the iron chelator HBED by breaking the symmetry of the intramolecular H-bond network” (J Med Chem, 2000)",
  "assay_type_in_all_cases": "physicochemical",
  "key": {"[1]": {"experiment": "Partition coefficient (logP) (cyclohexane)", "in_short": "(§1)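 Free-ligand partition coefficients are measured by the pH-metric technique. This uses two linked titrations: a normal aqueous titration, then a two-phase titration in the presence of the partition solvent.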"}, "[2]": {"experiment": "Partition coefficient (logP)", "settings": "octanol/water", "in_short": "as §1"}, "[3]": {"experiment": "Evaluated for ionization constant (pKa1) by titrations performed in presence of a MeOH and at a dielectric constant of 62", "settings": "MeOH cosolvent, dielectric constant 62; read-out: pKa1", "in_short": "(§2)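 pH-metric titration in mixed water/cosolvent media (MeOH or EtOH, depending on the ligand) at several cosolvent proportions, each proportion setting the dielectric constant. Electrode calibrated with pH 7.00 phosphate buffer and standardized after a blank titration by a nonlinear semiempirical fit. Readings were converted to pcH to give concentration-scale constants.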"}, "[4]": {"experiment": "Evaluated for ionization constant (pKa4) by titrations performed in presence of a MeOH and at a dielectric constant of 62", "settings": "MeOH cosolvent; read-out: pKa4", "in_short": "as §2"}, "[5]": {"experiment": "Evaluated for ionization constant (pKa4) by titrations performed in presence of a MeOH and at a dielectric constant of 56", "settings": "MeOH cosolvent; read-out: pKa4", "in_short": "as §2"}, "[6]": {"experiment": "Evaluated for ionization constant (pKa3) by titrations performed in presence of a MeOH and at a dielectric constant of 49", "settings": "MeOH cosolvent; read-out: pKa3", "in_short": "as §2"}, "[7]": {"experiment": "Evaluated for ionization constant (pKa3) by titrations performed in presence of a MeOH and at a dielectric constant of 62", "settings": "MeOH cosolvent; read-out: pKa3", "in_short": "as §2"}, "[8]": {"experiment": "Evaluated for ionization constant (pKa3) by titrations performed in presence of a MeOH and at a dielectric constant of 56", "settings": "MeOH cosolvent; read-out: pKa3", "in_short": "as §2"}, "[9]": {"experiment": "Evaluated for ionization constant (pKa4) by titrations performed using the method of Yasuda and Shedlovsky", "settings": "read-out: pKa4", "in_short": "(§3)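 Potentiometric pH titration. The electrode is calibrated with pH 7.00 phosphate buffer. A blank titration before each set standardizes the electrode by a nonlinear semiempirical equation, and readings are converted to the concentration scale pcH = −log[H+]. Runs use varying amounts of MeOH or EtOH cosolvent, and aqueous pKa values are extrapolated by the Yasuda–Shedlovsky method. Low pKa values (pH < 2) are determined by spectrophotometric titration.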"}, "[10]": {"experiment": "Evaluated for ionization constant (pKa1) by titrations performed using method of Yasuda and Shedlovsky", "settings": "read-out: pKa1", "in_short": "(§4)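 Aqueous constants were extrapolated by the Yasuda–Shedlovsky method from pH-metric titrations run at several MeOH or EtOH cosolvent levels. Electrode calibrated with pH 7.00 phosphate buffer and standardized after a blank titration. Values are expressed on the pcH (-log[H+]) concentration scale.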"}, "[11]": {"experiment": "Evaluated for ionization constant (pKa3) by titrations performed using the method of Yasuda and Shedlovsky", "settings": "read-out: pKa3", "in_short": "as §4"}, "[12]": {"experiment": "Evaluated for ionization constant (pKa2) by titrations performed using method of Yasuda and Shedlovsky", "settings": "read-out: pKa2", "in_short": "as §4"}, "[13]": {"experiment": "Evaluated for ionization constant (pKa1) by titrations performed in presence of a MeOH and at a dielectric constant of 56", "settings": "MeOH cosolvent, dielectric constant 56; read-out: pKa1", "in_short": "as §2"}, "[14]": {"experiment": "Evaluated for ionization constant (pKa2) by titrations performed in presence of a MeOH and at a dielectric constant of 56", "settings": "MeOH cosolvent, dielectric constant 56; read-out: pKa2", "in_short": "as §2"}, "[15]": {"experiment": "Evaluated for ionization constant (pKa2) by titrations performed in presence of a MeOH and at a dielectric constant of 62", "settings": "MeOH cosolvent, dielectric constant 62; read-out: pKa2", "in_short": "as §2"}, "[16]": {"experiment": "Evaluated for ionization constant (pKa2) by titrations performed in presence of a MeOH and at a dielectric constant of 49", "settings": "MeOH cosolvent, dielectric constant 49; read-out: pKa2", "in_short": "as §2"}, "[17]": {"experiment": "Evaluated for ionization constant (pKa4) by titrations performed in presence of a MeOH and at a dielectric constant of 49", "settings": "MeOH cosolvent; read-out: pKa4", "in_short": "as §2"}, "[18]": {"experiment": "Evaluated for ionization constant (pKa4) by titrations performed in the presence of MeOH at a dielectric constant of 49", "settings": "MeOH cosolvent; read-out: pKa4", "in_short": "as §2"}, "[19]": {"experiment": "Evaluated for ionization constant (pKa3) by titrations performed in the presence of MeOH at a dielectric constant of 56", "settings": "MeOH cosolvent; read-out: pKa3", "in_short": "as §2"}, "[20]": {"experiment": "Evaluated for ionization constant (pKa6) by titrations performed in the presence of MeOH at a dielectric constant of 62", "settings": "MeOH cosolvent, dielectric constant 62; read-out: pKa6", "in_short": "as §3"}, "[21]": {"experiment": "Evaluated for ionization constant (pKa6) by titrations performed using the method of Yasuda and Shedlovsky", "settings": "read-out: pKa6", "in_short": "as §3"}, "[22]": {"experiment": "Evaluated for ionization constant (pKa3) by titrations performed in the presence of MeOH at a dielectric constant of 62", "settings": "MeOH cosolvent; read-out: pKa3", "in_short": "as §2"}, "[23]": {"experiment": "Evaluated for ionization constant (pKa5) by titrations performed in the presence of MeOH at a dielectric constant of 62", "settings": "MeOH cosolvent; read-out: pKa5", "in_short": "as §3"}, "[24]": {"experiment": "Evaluated for ionization constant (pKa4) by titrations performed in the presence of MeOH at a dielectric constant of 56", "settings": "MeOH cosolvent, dielectric constant 56; read-out: pKa4", "in_short": "as §2"}, "[25]": {"experiment": "Evaluated for ionization constant (pKa2) by titrations performed in the absence of cosolvent and at a dielectric constant of 78", "settings": "no cosolvent, dielectric constant 78; read-out: pKa2"}, "[26]": {"experiment": "Evaluated for ionization constant (pKa3) by titrations performed in the absence of a cosolvent and at a dielectric constant of 78", "settings": "no cosolvent; read-out: pKa3"}, "[27]": {"experiment": "Evaluated for ionization constant (pKa4) by titrations performed in the presence of MeOH at a dielectric constant of 62", "settings": "MeOH cosolvent; read-out: pKa4", "in_short": "as §2"}, "[28]": {"experiment": "Evaluated for ionization constant (pKa2) by titrations performed in the presence of MeOH at a dielectric constant of 56", "settings": "MeOH cosolvent, dielectric constant 56; read-out: pKa2", "in_short": "as §2"}, "[29]": {"experiment": "Evaluated for ionization constant (pKa5) by titrations performed using the method of Yasuda and Shedlovsky", "settings": "read-out: pKa5", "in_short": "as §3"}, "[30]": {"experiment": "Evaluated for ionization constant (pKa5) by titrations performed in the presence of MeOH at a dielectric constant of 56", "settings": "MeOH cosolvent; read-out: pKa5", "in_short": "as §3"}, "[31]": {"experiment": "Evaluated for ionization constant-1 (pKa1) by titrations performed in absence of a cosolvent at a dielectric constant of 78", "settings": "no cosolvent, dielectric constant 78; read-out: pKa1", "in_short": "as §3"}, "[32]": {"experiment": "Evaluated for ionization constant (pKa6) by titrations performed in the presence of MeOH at a dielectric constant of 49", "settings": "MeOH cosolvent, dielectric constant 49; read-out: pKa6", "in_short": "as §3"}, "[33]": {"experiment": "Evaluated for ionization constant (pKa4) by titrations performed in the absence of a cosolvent and at a dielectric constant of 78", "settings": "no cosolvent; read-out: pKa4"}, "[34]": {"experiment": "Partition coefficient (logP) (chloroform)", "in_short": "as §1"}, "[35]": {"experiment": "Evaluated for ionization constant (pKa5) by titrations performed in the presence of MeOH at a dielectric constant of 49", "settings": "MeOH cosolvent; read-out: pKa5", "in_short": "as §3"}, "[36]": {"experiment": "Evaluated for ionization constant (pKa6) by titrations performed in the presence of MeOH at a dielectric constant of 56", "settings": "MeOH cosolvent, dielectric constant 56; read-out: pKa6", "in_short": "as §3"}, "[37]": {"experiment": "Evaluated for ionization constant (pKa3) by titrations performed in the presence of MeOH at a dielectric constant of 49", "settings": "MeOH cosolvent; read-out: pKa3", "in_short": "as §2"}},
  "data": [
    {"smiles": "COC(=O)CN(CCN(CC(=O)OC)Cc1ccccc1O)Cc1ccccc1O", "values": [
      {"measurement": "logP", "setting": "[1]", "result": 2.11},
      {"measurement": "logP", "setting": "[2]", "result": 2.86},
      {"measurement": "pKa", "setting": "[3]", "result": 12.6},
      {"measurement": "pKa", "setting": "[4]", "result": 1.1},
      {"measurement": "pKa", "setting": "[5]", "result": 0.82},
      {"measurement": "pKa", "setting": "[6]", "result": 5.4},
      {"measurement": "pKa", "setting": "[7]", "result": 5.58},
      {"measurement": "pKa", "setting": "[8]", "result": 5.46},
      {"measurement": "pKa", "setting": "[9]", "result": 1.4},
      {"measurement": "pKa", "setting": "[10]", "result": 12.2},
      {"measurement": "pKa", "setting": "[11]", "result": 5.7},
      {"measurement": "pKa", "setting": "[12]", "result": 10.9},
      {"measurement": "pKa", "setting": "[13]", "result": 12.9},
      {"measurement": "pKa", "setting": "[14]", "result": 11.6},
      {"measurement": "pKa", "setting": "[15]", "result": 11.3},
      {"measurement": "pKa", "setting": "[16]", "result": 11.9},
      {"measurement": "pKa", "setting": "[17]", "result": 0.69}
    ]},
    {"smiles": "O=C(O)CN(CCN(CC(=O)O)Cc1ccccc1O)Cc1ccccc1O", "values": [
      {"measurement": "logP", "setting": "[1]", "result": "< -2"},
      {"measurement": "pKa", "setting": "[18]", "result": 4.71},
      {"measurement": "logP", "setting": "[2]", "result": 0.16},
      {"measurement": "pKa", "setting": "[19]", "result": 8.36},
      {"measurement": "pKa", "setting": "[20]", "result": 1.05},
      {"measurement": "pKa", "setting": "[21]", "result": 0.92},
      {"measurement": "pKa", "setting": "[22]", "result": 8.36},
      {"measurement": "pKa", "setting": "[23]", "result": 2.25},
      {"measurement": "pKa", "setting": "[24]", "result": 4.57},
      {"measurement": "pKa", "setting": "[25]", "result": 11.1},
      {"measurement": "pKa", "setting": "[9]", "result": 4.58},
      {"measurement": "pKa", "setting": "[26]", "result": 8.34},
      {"measurement": "pKa", "setting": "[27]", "result": 4.58},
      {"measurement": "pKa", "setting": "[11]", "result": 8.36},
      {"measurement": "pKa", "setting": "[28]", "result": 12.5},
      {"measurement": "pKa", "setting": "[29]", "result": 1.62},
      {"measurement": "pKa", "setting": "[30]", "result": 2.34},
      {"measurement": "pKa", "setting": "[31]", "result": 12.9},
      {"measurement": "pKa", "setting": "[32]", "result": 1.18},
      {"measurement": "pKa", "setting": "[33]", "result": 4.61},
      {"measurement": "logP", "setting": "[34]", "result": "< -2"},
      {"measurement": "pKa", "setting": "[35]", "result": 2.72},
      {"measurement": "pKa", "setting": "[36]", "result": 1.11},
      {"measurement": "pKa", "setting": "[37]", "result": 8.37}
    ]}
  ]
}
